Assay results reported in publication PMC10445456 (Virus Research, 2023).

Key:
vCDK/pUL97 = biological target: T1, vCDK/pUL97 (Human cytomegalovirus, UniProt P16788); test: qSox-IVKA of immunoprecipitated pUL97-Flag; type: biochemical, HCMV
T1 sequence (P16788 1-707): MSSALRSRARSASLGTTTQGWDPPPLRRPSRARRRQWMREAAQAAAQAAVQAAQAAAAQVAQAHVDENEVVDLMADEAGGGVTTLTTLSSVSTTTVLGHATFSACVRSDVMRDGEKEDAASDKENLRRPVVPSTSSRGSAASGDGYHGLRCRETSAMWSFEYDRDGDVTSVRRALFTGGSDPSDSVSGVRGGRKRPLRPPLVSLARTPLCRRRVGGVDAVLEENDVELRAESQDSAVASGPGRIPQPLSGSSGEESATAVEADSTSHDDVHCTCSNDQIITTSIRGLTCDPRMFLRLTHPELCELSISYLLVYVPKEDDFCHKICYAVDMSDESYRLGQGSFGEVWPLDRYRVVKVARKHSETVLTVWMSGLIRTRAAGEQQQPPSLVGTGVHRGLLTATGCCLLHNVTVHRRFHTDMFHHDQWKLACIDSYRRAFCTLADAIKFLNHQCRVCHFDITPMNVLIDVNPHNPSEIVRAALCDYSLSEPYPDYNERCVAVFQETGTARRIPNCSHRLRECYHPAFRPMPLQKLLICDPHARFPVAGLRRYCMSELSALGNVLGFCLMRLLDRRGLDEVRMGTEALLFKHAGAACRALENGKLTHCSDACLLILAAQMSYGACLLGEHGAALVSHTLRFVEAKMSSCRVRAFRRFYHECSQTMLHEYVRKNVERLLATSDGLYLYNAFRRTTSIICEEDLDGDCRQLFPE

pUL97-Flag/CDK7 = pUL97-Flag/CDK7 (Homo sapiens, UniProt P50613); test: qSox-IVKA of coimmunoprecipitated pUL97-Flag/CDK7, pUL97-specific sensor peptide; type: biochemical, HCMV / human; conditions: 0.01 µM LDC4297
human CDK7 = human CDK7 (Homo sapiens, UniProt P50613); test: qSox-IVKA of immunoprecipitated CDK7; type: biochemical
CDK7 + pUL97-Flag = biological target: T2, CDK7 + pUL97-Flag (Human cytomegalovirus, UniProt P16788); test: qSox-IVKA of CDK7 + pUL97-Flag samples, CDK7-specific sensor peptide; type: biochemical, human / HCMV; conditions: 0.35 µM MBV
T2 sequence (P16788 1-707): T1 sequence (P16788 1-707)
In short: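 293T cells were transfected with pUL97-Flag or empty vector. At 2 d p.t., CDK7 and/or pUL97-Flag were immunoprecipitated, with a mouse Fc pseudo-IP as control. Eluate in HEPES pH 7.5 enzyme buffer was added to a reaction mix (final 1.0 mM ATP, 10 mM MgCl2, 15 µM CDK7 Sox sensor peptide AQT0459). Fluorescence (Ex355/Em480) was read kinetically at 30°C for about 80 min, in triplicate. Fc/empty-vector background was subtracted and Wb normalization factors applied. Combined-IP activity was related to CDK7 single IP, or pUL97-only activity was subtracted. 0.35 µM test compound or DMSO was added to combined samples. Data are from one representative biological replicate.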

CDK7 pSer164 and pThr170 = test: Wb of CDK7 T-loop phosphorylation in HCMV AD169-infected HFFs; type: cell-based, human; conditions: 0.35 µM MBV from 24 h p.i., harvested 3 d p.i., HCMV AD169 MOI 0.5
In short: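 HFFs in T75 flasks were infected 1 d after seeding with HCMV AD169, UL97 K355Δ kinase-dead mutant (MOI 0.5) or mock; inoculum was replaced after 90 min at 37°C. AD169-infected cells received 0.35 µM test compound or DMSO at 24 h p.i. Cells were harvested 3 d p.i. for SDS-PAGE/Wb with phosphosite-specific antibodies against CDK7 pSer164 and pThr170.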

[1] = test system: HCMV-infected TEV-1 cells (cyclin H mRNA); test: cyclin H mRNA levels by one-step RT-qPCR in HCMV Merlin-infected TEV-1 cells; type: cell-based, human; conditions: 1 µM MBV, HCMV Merlin MOI 0.5
[2] = test system: HCMV-infected HFFs (cyclin H mRNA); test: cyclin H mRNA levels by one-step RT-qPCR in HCMV Merlin-infected HFFs; type: cell-based, human; conditions: 1 µM MBV, HCMV Merlin MOI 0.5, 7 d p.i.

human CDK7, sequence (P50613 whole entry): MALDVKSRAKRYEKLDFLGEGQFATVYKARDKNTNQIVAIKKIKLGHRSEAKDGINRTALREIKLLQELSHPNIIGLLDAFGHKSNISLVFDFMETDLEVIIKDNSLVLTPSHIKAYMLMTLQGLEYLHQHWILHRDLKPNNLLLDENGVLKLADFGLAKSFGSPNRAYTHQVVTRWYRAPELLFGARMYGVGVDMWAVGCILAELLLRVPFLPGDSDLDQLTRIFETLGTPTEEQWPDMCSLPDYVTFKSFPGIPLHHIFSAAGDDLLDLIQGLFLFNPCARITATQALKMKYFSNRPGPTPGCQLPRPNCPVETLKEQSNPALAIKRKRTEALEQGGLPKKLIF
human CDK7, sequence (P51946 whole entry partner): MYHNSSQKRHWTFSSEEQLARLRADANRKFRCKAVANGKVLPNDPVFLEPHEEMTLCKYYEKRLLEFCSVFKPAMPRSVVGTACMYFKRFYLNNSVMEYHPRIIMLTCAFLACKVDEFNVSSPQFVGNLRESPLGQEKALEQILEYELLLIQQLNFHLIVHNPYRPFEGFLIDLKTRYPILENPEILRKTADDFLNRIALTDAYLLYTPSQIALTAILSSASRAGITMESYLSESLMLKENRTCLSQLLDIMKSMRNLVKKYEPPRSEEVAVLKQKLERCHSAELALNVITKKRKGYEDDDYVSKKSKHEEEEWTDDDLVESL
human CDK7, sequence (P51948 whole entry partner): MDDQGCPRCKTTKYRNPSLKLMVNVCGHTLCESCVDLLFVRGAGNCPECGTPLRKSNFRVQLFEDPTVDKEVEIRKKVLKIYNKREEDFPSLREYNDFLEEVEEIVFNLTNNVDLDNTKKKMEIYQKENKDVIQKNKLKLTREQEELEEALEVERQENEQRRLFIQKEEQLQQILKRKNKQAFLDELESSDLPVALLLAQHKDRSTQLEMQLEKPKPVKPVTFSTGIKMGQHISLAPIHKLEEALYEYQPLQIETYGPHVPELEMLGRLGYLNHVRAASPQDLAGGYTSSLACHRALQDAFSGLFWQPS
pUL97-Flag/CDK7, sequence (P50613 whole entry): as the sequence (P50613 whole entry) above
pUL97-Flag/CDK7, sequence (P51946 whole entry partner): as the sequence (P51946 whole entry partner) above
pUL97-Flag/CDK7, sequence (P51948 whole entry partner): as the sequence (P51948 whole entry partner) above

## recombinant cyclin H: recombinant human cyclin H, full-length, GST-tag, expressed in insect cells (ABIN6699744)
vCDK/pUL97; exogenous addition of 100 nM recombinant cyclin H
  increase of in vitro kinase activity of pUL97: 31.5%

## CC(C)c1cnn2c(NCc3ccccc3-n3cccn3)nc(OC3CCCNC3)nc12 (stereo not shown) [LDC4297]
pUL97-Flag/CDK7
  change in pUL97 activity upon inhibition of CDK7: no change in pUL97 activity
Human CDK7; applied concentration of LDC4297 in the IVKA (5 µM)
  effect on CDK7 activity: completely blocked CDK7 activity
vCDK/pUL97; 5 µM LDC4297
  inhibitory effect on pUL97 activity: did not affect pUL97 kinase activity

## CC(C)Nc1nc2cc(Cl)c(Cl)cc2n1[C@H]1O[C@@H](CO)[C@H](O)[C@@H]1O [MBV, maribavir]
CDK7 + pUL97-Flag
  pUL97-mediated increased CDK7 kinase activity (trans-stimulation): abolished
CDK7 pSer164 and pThr170
  CDK7 phosphomarkers pSer164 and pThr170: modest increase
[1]
  reduction of the HCMV-induced increase of cyclin H mRNA levels: 68%
Human CDK7; 0.35 µM MBV
  effect on CDK7 activity: not inhibited
vCDK/pUL97; 0.35 µM
  pUL97 kinase activity reduced to: 50%
[2]
  reduction of the HCMV-induced increase of cyclin H mRNA levels: 28%
